Experimental data of several laboratories.
Lines come from different studies, so protocols differ. pEC50, pIC50: −log10 of the molar value. Converted amounts (≈) assume the structure as drawn.

| Compound | tested on | test | system | conditions | quantity | result |
| --- | --- | --- | --- | --- | --- | --- |
| COc1cc(N=C2C(=O)N(Cc3ccccc3)c3ccccc32)cc(OC)c1 | L02 | cell growth or viability, MTT |  | 48 h | pIC50 | < 4.00 |
| CNC(=S)NN=Cc1ccc(O)c(OC)c1 | Leishmania tropica | parasite growth | J774.A1 | 72 h, intracellular, amastigote | pIC50 | 3.61 |
| O=C1Nc2ccccc2C1=Nc1cccc(Cl)c1 | L02 | cell growth or viability, MTT |  | 48 h | pIC50 | 4.80 |
| CNC(=S)NN=Cc1ccc([N+](=O)[O-])cc1 | Leishmania tropica | parasite growth | J774.A1 | 72 h, intracellular, amastigote | pIC50 | 3.59 |
| Nc1nn2c(-c3ccc(Cl)cc3Cl)cc(-c3ccc(OCc4ccccc4)cc3)nc2c1N=Nc1ccc(F)cc1 | Saccharomyces cerevisiae | microbial killing, broth dilution | ATCC9763 |  | MFC | 62.5 µg/mL (≈ 107 µM) |
| O=C1C(=Nc2ccc(Cl)cc2Br)c2ccccc2N1Cc1ccc([N+](=O)[O-])cc1 | L02 | cell growth or viability, MTT |  | 48 h | pIC50 | 4.69 |
| CCOC(=O)C1=C(CN2CCC[C@@H]2C(=O)Nc2cccc(B(O)O)c2)NC(c2nccs2)=N[C@H]1c1ccc(F)cc1Br | Hepatitis B virus | viral replication, inhibitor, qPCR | HepDES19 | 72 h | pEC50 | 6.92 |
| O=C1Nc2ccccc2C1=Nc1ccccc1I | L02 | cell growth or viability, MTT |  | 48 h | pIC50 | 4.11 |
| CCOC(=O)C1=C(CN2CCC(C(=O)Nc3ccc(B4OC(C)(C)C(C)(C)O4)cc3)C2)NC(c2nccs2)=NC1c1ccc(F)cc1Br (stereo not drawn) | Hepatitis B virus | viral replication, inhibitor, qPCR | HepDES19 | 72 h | pEC50 | 6.11 |
| C[C@H]1CNCCCN1c1nccc(-c2noc([C@@]3(C)CCCc4sc(N)c(C#N)c43)n2)n1 | BaF3 | cell growth or viability |  | 72 h | pEC50 | 6.02 |
| C[C@H](Nc1ccc2c(c1)OCCn1cc(N3C(=O)OC[C@H]3C(F)F)nc1-2)C(N)=O | CAL-51 | cell growth or viability, ATP luminescence |  | 5 days | pEC50 | 5.90 |
| O=C1C(=Nc2ccccc2I)c2ccccc2N1Cc1ccc(Br)cc1 | L02 | cell growth or viability, MTT |  | 48 h | pIC50 | 4.45 |
| Cc1nc(Nc2ncc(C(=O)Nc3c(C)cccc3Cl)s2)cc(N2CC[C@H](O)C2)n1 | NALM-6 | cell growth or viability, ATP luminescence |  | 10 µM, 72 h | inhibition | 68% |
| Cc1nc(NC(=O)N2CCC[C@H]2C(N)=O)sc1-c1ccnc(C(C)(C)C(F)(F)F)c1 | MFM-223 | cell growth or viability, ATP luminescence |  | 5 days | pEC50 | 5.07 |
| CCOC(=O)C1=C(CN2CCC[C@@H]2C(=O)Nc2ccc(B(O)O)cc2)NC(c2nccs2)=N[C@H]1c1ccc(F)cc1Br | Hepatitis B virus | viral replication, inhibitor, qPCR | HepDES19 | 72 h | pEC50 | 7.15 |
| CNC(=S)NN=Cc1ccc(F)cc1 | Leishmania tropica | parasite growth, MTT |  | 72 h, promastigote | pIC50 | 3.36 |
| Nc1ccn([C@@H]2CS[C@H](CO)O2)c(=O)n1 | Hepatitis B virus | viral replication, inhibitor, qPCR | HepDES19 | 72 h | pEC50 | 6.40 |
| C[C@H]1CNCCCN1c1nccc(-c2noc3c2CCC[C@@]32CCCc3sc(N)c(C#N)c32)n1 | BaF3 | cell growth or viability |  | 72 h | pEC50 | 6.73 |
